Source: ChEMBL document CHEMBL4020827, “Targeting Multiple Effector Pathways in Pancreatic Ductal Adenocarcinoma with a G-Quadruplex-Binding Small Molecule” (J Med Chem, 2018)

Assays:
Mus musculus = test: Toxicity in CD-1 nude mouse xenografted with human MIAPaCa2 cells assessed as change in tumor ulceration at 15 mg/kg, iv administered twice weekly for 4 weeks measured for 40 days; type: organism-based; details: in vivo, 960 h
MCF7 = test: Growth inhibition of human MCF7 cells after 96 hrs by SRB assay; type: functional, cell-based; details: MCF7, 96 h
[1] = Binding affinity to 5'-FAM/3'-TAMRA labeled human telomeric F21T G-quadruplex DNA by direct fluorescence method
Method in brief: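 Buffer was 50 mM KCl, 10 mM Tris-HCl, 1 mM EDTA, pH 7.3, 25 °C, quartz cuvette. Quenching of ligand emission at 570 nm tracked; KD from a quadratic quenching fit.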

MIA PaCa-2 [2] = test: Antitumor activity against human MIAPaCa2 cells xenografted in CD-1 nude mouse assessed as change in tumor volume at 15 mg/kg, iv administered twice weekly for 4 weeks measured on day 29 relative to control; type: functional
Method in brief: (§1)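 Female CD-1 nude mice (2-3 months, 20−25 g) given 5 x 10^6 MIA PaCa-2 cells subcutaneously in right flank with Matrigel; dosing began once tumors were established (approx. 13 days, mean 0.05 cm3). Eight mice/group, IV in saline twice weekly for 28 days (8 doses) against a saline group. Tumors measured by calliper (length × width × height × π/6), with body weight. Student's t test.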

MIA PaCa-2 [3] = test: Antitumor activity against human MIAPaCa2 cells xenografted in CD-1 nude mouse assessed as change in tumor volume at 10 mg/kg, iv administered twice weekly for 4 weeks measured on day 62 relative to control; type: functional; method in brief: as §1
MIA PaCa-2 [4] = test: Antitumor activity against human MIAPaCa2 cells xenografted in CD-1 nude mouse assessed as change in tumor volume at 15 mg/kg, iv administered twice weekly for 4 weeks measured on day 62 relative to control; type: functional; method in brief: as §1
[5] = Drug uptake in tumor at flank region of CD-1 nude mouse xenografted with human MIAPaCa2 cells at 15 mg/kg, iv measured after 4 hrs; type: ADME, organism-based, Neoplasm; details: in vivo
PANC-1 [6] = test: Effect on AKT1 gene expression in human PANC1 cells at 400 nM after 6 hrs by RNA sequence analysis relative to control; type: functional
Method in brief: (§2)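 PANC-1 (0.35 x 10^6) or MIA PaCa-2 (1.5 x 10^6) cells seeded overnight in 60 mm plates, then exposed to 400 nM compound for 6 or 24 h; untreated cells as controls. Cells were mycoplasma-free and STR-certified. Differential expression by RNA-seq, called at FDR < 0.1.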

PANC-1 [7] = test: Effect on GLI2 gene expression in human PANC1 cells at 400 nM after 6 hrs by RNA sequence analysis relative to control; type: functional; method in brief: as §2
PANC-1 [8] = test: Effect on GLI4 gene expression in human PANC1 cells at 400 nM after 6 hrs by RNA sequence analysis relative to control; type: functional; method in brief: as §2
PANC-1 [9] = test: Effect on PFKL gene expression in human PANC1 cells at 400 nM after 6 hrs by RNA sequence analysis relative to control; type: functional
MIA PaCa-2 [10] = test: Effect on AKT1 gene expression in human MIAPaCa2 cells at 400 nM after 6 hrs by RNA sequence analysis relative to control; type: functional; method in brief: as §2
MIA PaCa-2 [11] = test: Effect on FASN gene expression in human MIAPaCa2 cells at 400 nM after 6 hrs by RNA sequence analysis relative to control; type: functional; method in brief: as §2
MIA PaCa-2 [12] = test: Effect on GLI2 gene expression in human MIAPaCa2 cells at 400 nM after 6 hrs by RNA sequence analysis relative to control; type: functional; method in brief: as §2
MIA PaCa-2 [13] = test: Effect on PFKFB4 gene expression in human MIAPaCa2 cells at 400 nM after 6 hrs by RNA sequence analysis relative to control; type: functional
MIA PaCa-2 [14] = test: Effect on TEAD4 gene expression in human MIAPaCa2 cells at 400 nM after 6 hrs by RNA sequence analysis relative to control; type: functional
Method in brief: (§3)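 RNA-seq: cells seeded overnight in 60 mm plates (PANC-1 0.35 x 10^6, MIA PaCa-2 1.5 x 10^6 cells/well), then exposed to 400 nM compound for 6 or 24 h against untreated controls. Cell lines mycoplasma-free by RNA-capture ELISA and STR-profiled. Differentially expressed genes called at FDR < 0.1.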

MIA PaCa-2 [15] = test: Effect on TP73 gene expression in human MIAPaCa2 cells at 400 nM after 6 hrs by RNA sequence analysis relative to control; type: functional; method in brief: as §3
PANC-1 [16] = test: Effect on AKT1S1 gene expression in human PANC1 cells at 400 nM after 24 hrs by RNA sequence analysis relative to control; type: functional; method in brief: as §2
PANC-1 [17] = test: Effect on CBFA2T3 gene expression in human PANC1 cells at 400 nM after 24 hrs by RNA sequence analysis relative to control; type: functional; method in brief: as §2
PANC-1 [18] = test: Effect on CTBP1 gene expression in human PANC1 cells at 400 nM after 24 hrs by RNA sequence analysis relative to control; type: functional; method in brief: as §2
PANC-1 [19] = test: Effect on IQSEC1 gene expression in human PANC1 cells at 400 nM after 24 hrs by RNA sequence analysis relative to control; type: functional; method in brief: as §2
PANC-1 [20] = test: Effect on PCK2 gene expression in human PANC1 cells at 400 nM after 24 hrs by RNA sequence analysis relative to control; type: functional
PANC-1 [21] = test: Effect on PIK3R2 gene expression in human PANC1 cells at 400 nM after 24 hrs by RNA sequence analysis relative to control; type: functional
PANC-1 [22] = test: Effect on ROBO3 gene expression in human PANC1 cells at 400 nM after 24 hrs by RNA sequence analysis relative to control; type: functional; method in brief: as §3
PANC-1 [23] = test: Effect on SMO gene expression in human PANC1 cells at 400 nM after 24 hrs by RNA sequence analysis relative to control; type: functional; method in brief: as §3
PANC-1 [24] = test: Effect on TEAD2 gene expression in human PANC1 cells at 400 nM after 24 hrs by RNA sequence analysis relative to control; type: functional; method in brief: as §3
PANC-1 [25] = test: Effect on TP73 gene expression in human PANC1 cells at 400 nM after 24 hrs by RNA sequence analysis relative to control; type: functional; method in brief: as §3
MIA PaCa-2 [26] = test: Effect on CBFA2T3 gene expression in human MIAPaCa2 cells at 400 nM after 24 hrs by RNA sequence analysis relative to control; type: functional; method in brief: as §2
MIA PaCa-2 [27] = test: Effect on FASN gene expression in human MIAPaCa2 cells at 400 nM after 24 hrs by RNA sequence analysis relative to control; type: functional; method in brief: as §2
MIA PaCa-2 [28] = test: Effect on MAPK11 gene expression in human MIAPaCa2 cells at 400 nM after 24 hrs by RNA sequence analysis relative to control; type: functional
MIA PaCa-2 [29] = test: Effect on MAPK9 gene expression in human MIAPaCa2 cells at 400 nM after 24 hrs by RNA sequence analysis relative to control; type: functional
MIA PaCa-2 [30] = test: Effect on mLST8 gene expression in human MIAPaCa2 cells at 400 nM after 24 hrs by RNA sequence analysis relative to control; type: functional; method in brief: as §3
MIA PaCa-2 [31] = test: Effect on PARD6A gene expression in human MIAPaCa2 cells at 400 nM after 24 hrs by RNA sequence analysis relative to control; type: functional
MIA PaCa-2 [32] = test: Effect on PIK3R2 gene expression in human MIAPaCa2 cells at 400 nM after 24 hrs by RNA sequence analysis relative to control; type: functional

For O=C1c2ccc3c4c(c(NCCN5CCCC5)cc(c24)C(=O)N1CCCN1CCOCC1)C(=O)N(CCCN1CCOCC1)C3=O, the Activity (Mus musculus) was “Non-Toxic”, the IC50 (MCF7) was 159 nM and the Kd [1] was 67 nM. The Activity (MIA PaCa-2 [2]) was -73.3%, the Activity (MIA PaCa-2 [3]) was -51.7% and the Activity (MIA PaCa-2 [4]) was -85%. The Drug uptake [5] was “Active”, the log2FC (PANC-1 [6]) was -0.18 and the log2FC (PANC-1 [7]) was -0.67. For the same compound, the log2FC (PANC-1 [8]) was -1.26, the log2FC (PANC-1 [9]) was -0.21 and the log2FC (MIA PaCa-2 [10]) was -0.2. It also gave a log2FC (MIA PaCa-2 [11]) of -0.06, a log2FC (MIA PaCa-2 [12]) of -1.17 and a log2FC (MIA PaCa-2 [13]) of -1.02. It also gave a log2FC (MIA PaCa-2 [14]) of -0.79, a log2FC (MIA PaCa-2 [15]) of -2.36 and a log2FC (PANC-1 [16]) of -0.83. The log2FC (PANC-1 [17]) was -2.25, the log2FC (PANC-1 [18]) was -0.98 and the log2FC (PANC-1 [19]) was -0.5. For the same compound, the log2FC (PANC-1 [20]) was -0.56, the log2FC (PANC-1 [21]) was -0.88 and the log2FC (PANC-1 [22]) was -0.85. For the same compound, the log2FC (PANC-1 [23]) was -0.82, the log2FC (PANC-1 [24]) was 0.21 and the log2FC (PANC-1 [25]) was -0.99. The log2FC (MIA PaCa-2 [26]) was -2.86, the log2FC (MIA PaCa-2 [27]) was -0.54 and the log2FC (MIA PaCa-2 [28]) was -2.56. For the same compound, the log2FC (MIA PaCa-2 [29]) was -0.6, the log2FC (MIA PaCa-2 [30]) was -1.28 and the log2FC (MIA PaCa-2 [31]) was -1.4. For the same compound, the log2FC (MIA PaCa-2 [32]) was -1.14.
